Where a chain is given by its changes, count along the chain named. In names and notes the source's numbering stands.
B1: M264D: α-TTP mutant; surface methionine replaced with aspartate in a region predicted distant from the membrane plane (protein, UniProt P49638 1-278, looked up, variant M264D)
Alpha-tocopherol transfer …: MAEARSQPSAGPQLNALPDHSPLLQPGLAALRRRAREAGVPLAPLPLTDSFLLRFLRARDFDLDLAWRLLKNYYKWRAECPEISADLHPRSIIGLLKAGYHGVLRSRDPTGSKVLIYRIAHWDPKVFTAYDVFRVSLITSELIVQEVETQRNGIKAIFDLEGWQFSHAFQITPSVAKKIAAVLTDSFPLKVRGIHLINEPVIFHAVFSMIKPFLTEKIKERIHMHGNNYKQSLLQHFPDILPLEYGGEEFSMEDICQEWTNFIDKSEDYLSSISESIQ
B2: M209D: α-TTP mutant, Met209 to Asp (helix A10) (protein, UniProt P49638 1-278, looked up, variant M209D)
Alpha-tocopherol transfer …: B1 Alpha-tocopherol transfer … with M209D, D264M
B3: R192H: naturally-occurring α-TTP mutant associated with heritable mild vitamin E deficiency in humans (protein, UniProt P49638 1-278, looked up, variant R192H)
Alpha-tocopherol transfer …: B1 Alpha-tocopherol transfer … with R192H, D264M
B4: I202D/M209D: α-TTP double mutant (protein, UniProt P49638 1-278, looked up, variant I202D M209D)
Alpha-tocopherol transfer …: B1 Alpha-tocopherol transfer … with I202D, M209D, D264M
B5: I202D: α-TTP mutant, Ile202 to Asp (helix A10) (protein, UniProt P49638 1-278, looked up, variant I202D)
Alpha-tocopherol transfer …: B1 Alpha-tocopherol transfer … with I202D, D264M
B6: F165D/M209D: α-TTP double mutant (protein, UniProt P49638 1-278, looked up, variant F165D M209D)
Alpha-tocopherol transfer …: B1 Alpha-tocopherol transfer … with F165D, M209D, D264M
B7: F165D: α-TTP mutant, Phe165 to Asp (helix A8) (protein, UniProt P49638 1-278, looked up, variant F165D)
Alpha-tocopherol transfer …: B1 Alpha-tocopherol transfer … with F165D, D264M
B8: V206A: α-TTP mutant, Val206 to Ala (protein, UniProt P49638 1-278, looked up, variant V206A)
Alpha-tocopherol transfer …: B1 Alpha-tocopherol transfer … with V206A, D264M
B9: K211A: α-TTP mutant, surface Lys211 (helix A10) to Ala (protein, UniProt P49638 1-278, looked up, variant K211A)
Alpha-tocopherol transfer …: B1 Alpha-tocopherol transfer … with K211A, D264M
B10: F165A: α-TTP mutant, Phe165 to Ala (protein, UniProt P49638 1-278, looked up, variant F165A)
Alpha-tocopherol transfer …: B1 Alpha-tocopherol transfer … with F165A, D264M
B11: M209A: α-TTP mutant, Met209 to Ala (protein, UniProt P49638 1-278, looked up, variant M209A)
Alpha-tocopherol transfer …: B1 Alpha-tocopherol transfer … with M209A, D264M

How the values were obtained:
[1] = FRET assay of NBD-Toc transfer from α-TTP variants to LUVs; assay type: biochemical; details: for Rate of NBD-Toc transfer to LUV, Rate: PC vesicles, 0.225 μM NBD-Toc, 2 μM α-TTP, 100 μM vesicles, room temperature; for Rate of NBD-Toc transfer to LUV, Rate^mut/Rate^wt: relative to wild type
Summary of the method: (§1)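 Each protein (4 μM) was preloaded with 0.45 μM NBD-Toc for 15 min in SET buffer (pH 7.4). It was then stopped-flow mixed at room temperature with 200 μM acceptor vesicles of 97% liver PC and 3% TRITC-PE (finals 0.225 μM, 2 μM, 100 μM). Vesicles were sonicated SUVs (~60 nm) or extruded LUVs (150 nm). NBD quench was normalised to initial fluorescence and fitted single-exponentially.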

[2] = FRET assay of NBD-Toc transfer from α-TTP variants to SUVs; assay type: biochemical; details: for Rate of NBD-Toc transfer to SUV, Rate: PC vesicles, 0.225 μM NBD-Toc, 2 μM α-TTP, 100 μM vesicles, room temperature; for Rate of NBD-Toc transfer to SUV, Rate^mut/Rate^wt: relative to wild type; for Reduction of rate of transfer to SUVs: reduction relative to wild type
Summary of the method: as §1

[3] = Dual polarization interferometry of protein adsorption to immobilized bilayer; assay type: binding; details: for Ads^mut/Ads^wt (0.50 μM injection): 0.50 μM protein injection; for Ads^mut/Ads^wt (1.0 μM injection): 1.0 μM protein injection; for Fold change in affinity: relative to wild type; for Adsorption/binding to immobilized bilayers by DPI, % of wild type: injection concentration not stated
Summary of the method: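 Recombinant α-TTP (E. coli BL21(DE3), glutathione affinity, thrombin-cleaved) was dialysed 1 h at 4 °C into pH 7.4 phosphate/137 mM NaCl buffer. It was injected at 25 μl/min for 8 min over a 90:10 DOPC:DOPS bilayer on a silicon oxynitride chip at 20 °C. Adsorbed mass was measured at 0.5 and 1.0 μM in quadruplicate, two channels each. Kd came from fitting Bmax against concentration.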

[4] = Filtration; assay type: binding; details: compared with wild type
Summary of the method: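 Recombinant α-TTP (31.5 μg) was incubated with increasing concentrations of sonicated SUVs or extruded 150 nm LUVs in SET buffer for 30 min at room temperature. Mixtures were spun through 100 kDa-cutoff filters at 10,000g for 20 min to separate vesicle-bound from free protein. Protein was resolved on gels, stained with colloidal Coomassie and quantified by band densitometry.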

Row | Adsorption/binding to immobilized bilayers by DPI, % of wild type [3] | Binding to immobilized bilayers, % of WT ([3]; printed "for LUVs") [%] | Binding to immobilized bilayers, % of WT ([3]; printed "for SUVs") [%] | Vesicle binding to SUVs (in words) [4] | Molecule | Reduction of transfer rate with LUVs versus SUVs ([1]; LUVs compared with SUVs) [fold] | Rate of NBD-Toc transfer to LUV, Rate [1] [s⁻¹] | Rate of NBD-Toc transfer to LUV, Rate^mut/Rate^wt [1] [%] | Rate of NBD-Toc transfer to SUV, Rate [2] [s⁻¹] | Rate of NBD-Toc transfer to SUV, Rate^mut/Rate^wt [2] [%] | Ads^mut/Ads^wt (0.50 μM injection) [3] | Ads^mut/Ads^wt (1.0 μM injection) [3] | Fold change in affinity [3] | Reduction of rate of ligand deposition in LUVs ([1]; reduction relative to wild type) [%] | Reduction of rate of transfer to SUVs [2] [%] | Effect on rate of NBD-Toc transfer to SUVs (in words) ([2]; compared with wild type or single mutants)
1 | – | – | – | – | WT: human α-tocopherol transfer protein, wild type, expressed in E. coli as GST fusion and cleaved | 8 | 0.016 ± 0.002 | 100 | 0.127 ± 0.012 | 100 | 1 | 1 | 0 | – | – | –
2 | – | – | – | – | B1 | – | 0.008 ± 0.001 | 50 | 0.116 ± 0.013 | 91 | 0.66 | 0.81 | – | 50 | 9 | –
3 | – | – | – | – | B2 | – | 0.013 ± 0.001 | 81 | 0.047 ± 0.004 | 37 | 0.39 | 0.42 | 1.2 | – | 63 | –
4 | ~ 150% | 150 | 158 | – | B3 | – | 0.012 ± 0.003 | 75 | 0.106 ± 0.008 | 83 | 1.58 | 1.50 | – | – | – | –
5 | – | – | – | – | B4 | – | 0.008 ± 0.003 | 50 | – | 11 | 0.13 | 0.07 | 10.9 | – | – | –
6 | – | – | – | – | B5 | – | 0.005 ± 0.002 | 31 | 0.028 ± 0.002 | 22 | 0.29 | 0.27 | 5 | – | 78 | –
7 | – | – | – | – | B6 | – | 0.010 ± 0.001 | 62 | 0.034 ± 0.003 | 27 | 0.01 | 0.18 | – | – | – | –
8 | 11% | – | – | diminished vesicle binding | B7 | – | 0.009 ± 0.005 | 56 | 0.013 ± 0.001 | 10 | 0.11 | 0.19 | 12.2 | – | 90 | –
9 | – | – | – | – | B8 | – | 0.016 ± 0.002 | 100 | 0.154 ± 0.012 | 121 | 0.93 | 1.14 | – | – | – | –
10 | 123% | – | – | – | B9 | – | 0.011 ± 0.001 | 69 | 0.105 ± 0.008 | 83 | 1.23 | 0.95 | – | – | – | –
11 | – | – | – | diminished vesicle binding | B10 | – | 0.005 ± 0.002 | 34 | 0.037 ± 0.002 | 29 | 0.37 | 0.45 | 5.1 | – | 71 | –
12 | – | – | – | – | B11 | – | 0.025 ± 0.005 | 156 | 0.140 ± 0.012 | 110 | 1.01 | 1.12 | – | – | – | essentially no effect
